proCasp7 act: activates human procaspase-7, counter-screen for procaspase-3 activators; AID 463210; recombinant procaspase-7, Ac-DEVD-pNA absorbance 405 nm; D23A/D198A/D206A triple mutant, cannot self-cleave; scale: DMSO 0, 5 µM enzyme 100; activation, % at 8.5 µM; hit rate 0.093% among 330,000;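 active = percent activation above the screen-wide mean plus 3 SD, cut at about 25% in these data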
Target sequence (P55210 whole entry D23A/D198A/D206A): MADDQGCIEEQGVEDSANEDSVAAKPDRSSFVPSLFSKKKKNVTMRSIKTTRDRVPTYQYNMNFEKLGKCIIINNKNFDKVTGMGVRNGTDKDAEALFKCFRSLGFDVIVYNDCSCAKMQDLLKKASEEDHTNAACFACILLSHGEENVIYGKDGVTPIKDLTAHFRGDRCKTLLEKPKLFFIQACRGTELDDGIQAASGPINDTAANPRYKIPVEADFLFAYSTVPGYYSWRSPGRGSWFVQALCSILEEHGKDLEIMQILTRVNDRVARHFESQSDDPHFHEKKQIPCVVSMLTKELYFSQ
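Detection: p-Nitroaniline absorbance at 405 nm, read at 0 and 120 min; system: Uncleavable procaspase-7 mutant enzyme; evaluation: % activation from two-timepoint absorbance difference, scaled to controls; times: 1 h enzyme–compound preincubation and 2 h substrate reaction, both 25 °C; buffer or medium: Zinc-free HEPES pH 7.4 with 300 mM NaCl, 0.01% Triton X-100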
Neddyl block: inhibitors of human cullin neddylation; P61081+Q13564; hit rate 0.58% among 360,000; TR-FRET cullin neddylation, biochemical; AID 651699; calls only at 25 µM; in the data active = inhibition above about 36%
proKLK7 act: proKLK7 (human) activation, primary screen; purified proKLK7, EDANS-DABCYL substrate fluorescence; 100% is mature enzyme control, 0% vehicle; activation, % at 7 µM; P49862; hit rate 0.9% among 370,000;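 active = activation above the mean of all tested compounds plus 3 SD, computed per campaign excluding outliers beyond control limits, cut at about 13% in these data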
Target sequence (P49862 whole entry, looked up): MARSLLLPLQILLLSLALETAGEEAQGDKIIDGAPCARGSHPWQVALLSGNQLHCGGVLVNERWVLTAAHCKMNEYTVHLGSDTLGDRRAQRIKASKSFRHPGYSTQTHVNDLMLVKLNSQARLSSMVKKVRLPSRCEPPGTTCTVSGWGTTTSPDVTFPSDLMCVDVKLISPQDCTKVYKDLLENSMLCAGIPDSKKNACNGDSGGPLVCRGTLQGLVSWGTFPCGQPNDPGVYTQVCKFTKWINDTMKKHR
procasp3 activ: activators of human procaspase-3. recombinant procaspase-3 D3A, Ac-DEVD-pNA absorbance 405 nm. activation, % at 8.5 µM. hit rate 0.11% among 330,000;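 active = activation above the mean of all tested compounds plus 3 SD, cut at about 21% in these data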;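 also: 0% = DMSO alone and 100% = DMSO wells spiked with extra 5 µM PC-3 D3A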
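System: Procaspase-3 D3A mutant. Medium: Zinc-free 300 mM NaCl, 50 mM HEPES, 0.01% Triton X-100. Schedule: 1 h preincubation plus 2 h reaction at 25 °C. Measured by: 405 nm absorbance of p-nitroaniline, reads at 0 and 120 min. Read-out: percent activation relative to control range.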
KLK7 act conf: confirmation of human kallikrein-7 zymogen activators | shares compounds with proKLK7 act | purified proKLK7, EDANS-DABCYL substrate fluorescence; scaled: vehicle 0, mature enzyme 100 | hit rate 68% among 3,200 | AID 686949 | activation, % at 7 µM;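 active = activation, as change over the incubation, above the mean of all tested compounds plus 3 SD, cut at about 13% in these data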
EDANS-DABCYL int: fluorescence interference counter-screen for KLK7 activators. shares compounds with proKLK7 act. hit rate 80% among 3,200. activation, % at 7 µM. EDANS-DABCYL substrate fluorescence interference, no enzyme, 4 h; solvent 0%, active enzyme control 100%;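 active = activation above the all-compound mean plus 3 SD, ignoring values outside control-based bounds, cut at about 4.8% in these data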;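 also: value is the 4 h activation minus the activation read at time zero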
K7 EDANS ctr: counter-screen for kallikrein-7 activators: EDANS-DABCYL interference, dose response; shares compounds with proKLK7 act; EDANS-DABCYL peptide fluorescence interference, no enzyme; EC50, µM; hit rate 20% among 250; AID 720493;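 active = compounds that raise the fluorescence signal in this interference counterscreen, with EC50 at or below 10 µM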;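 also: intact quenched peptide substrate alone read at 355 nm excitation and 520 nm emission; signal is fluorescence gain from T0 to T4 after four hours at room temperature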
Starred values were filed as active, the others as inactive; i = inactive; . = no result given. Hits are enriched below; roughly 1.6% of the tested compounds scored in any of these assays.

SMILES	proCasp7 act	Neddyl block	proKLK7 act	procasp3 activ	KLK7 act conf	EDANS-DABCYL int	others
COc1ccc(CNC(=O)CN(C(=O)CCC(=O)Nc2nccs2)c2cccc(C)c2)cc1	4.0	i	-0.5	-2.2	.	.
COc1cccc(CN(C)C(=O)[C@H]2O[C@@H](n3cnc4c(=O)[nH]c(N)nc43)[C@H](O)[C@@H]2O)c1	.	.	-0.2	.	.	.
CCOC(=O)C1=C(CSc2nc(C)cc(C)c2C#N)OC(N)=C(C#N)C1c1ccccc1 (stereo not given)	-10.9	i	26.2*	-20.0	32.6*	30.3*
N#Cc1c(-c2ccco2)cc(-c2ccccn2)nc1N	-13.4	.	13.0*	-13.1	41.0*	39.8*
Cc1ccc(S(=O)(=O)NCCc2cn3nc(C)c(C)nc3n2)cc1C	1.6	.	57.9*	2.3	41.3*	49.3*
O=C1c2ccccc2NC(c2cccc(O)c2)N1c1ccccc1 (stereo not given)	1.3	.	44.4*	0.2	12.1	15.1*
O=C(Nc1ccccc1)OCCN1C(=O)CCC12CCC(c1ccc(Cl)cc1)CC2 (stereo not given)	.	.	-0.5	.	.	.
COc1ccc2c(CC(=O)N[C@@H](Cc3ccccc3)C(=O)O)cc(=O)oc2c1	-3.0	.	1.4	5.4	.	.
O=C(Oc1cc2oc(=O)c3c(c2cc1Cl)CCCC3)c1cccs1	7.3	i	61.6*	1.5	260.2*	222.8*
Cc1ccc(O)c(C(=O)C=Cc2ccccc2)c1	.	i	13.3*	.	34.1*	34.4*
N#Cc1nc(-c2cccs2)oc1NCCc1ccccc1	-3.1	.	-4.6	6.1	.	.
C=C(C)C1CC=C(C)/C(=N\NC(=O)CNc2cccc3ccccc23)C1 (stereo not given)	-9.8	i	24.9*	-13.8	6.2	6.8*
CC1(C)Nc2ccccc2C(=O)N1NS(=O)(=O)c1ccccc1	7.9	.	75.3*	3.2	46.2*	41.9*
CCOc1ccc2[nH]c(SCC(=O)OC)c([N+](=O)[O-])c2c1	-6.3	i	13.3*	-13.3	18.5*	16.0*
COC(=O)[C@]12C[C@H](CC(=O)NCCC(C)C)C(=O)N(CCC3=CCCCC3)C1=C[C@H](C(C)C)O[C@@H]2C1CC1	.	.	-0.5	.	.	.
COc1ccccc1C1C=C(c2ccccc2)Nc2nnnn21 (stereo not given)	9.4	.	20.6*	2.7	16.4*	13.5*	K7 EDANS ctr=i
CCc1cc2c(=O)c(-c3nc4ccccc4n3C)coc2c(CN2CCCCC2)c1O	.	.	12.9*	.	7.2	8.8*
O=C(Cn1nnc(-c2ccncc2)n1)Nc1ccc(Cl)cc1	.	.	-0.4	.	.	.
CC(=O)N1CCC2(CC1)C/C(=N\NC(=S)Nc1ccccc1F)c1cc(O)ccc1O2	0.7	i	-11.3	0.8	.	.
CN(C)C(=O)NCCCC#Cc1ccccc1	.	.	-0.3	.	.	.
O=C(CSc1nnc(-c2cccnc2)n1-c1ccccc1)Nc1ccc2c(c1)OCCO2	.	.	0.1	.	.	.
CCc1c(C)c2ccc(O)c(CN(C)C)c2oc1=O	11.6	.	56.1*	4.8	65.5*	65.2*
COc1ccccc1N1CCN(CC(=O)Nc2c(C)n(C)n(-c3ccccc3)c2=O)CC1	12.4	i	0.0	7.2	.	.
CCn1c(=N)n(CC(O)c2ccco2)c2ccccc21 (stereo not given)	-1.9	i	-0.3	-2.0	.	.
CCc1ccc(C2=CC(c3cc(Br)ccc3F)n3ncnc3N2)cc1 (stereo not given)	-4.0	.	13.3*	-1.8	3.6	4.9*
SMILES	proCasp7 act	Neddyl block	proKLK7 act	procasp3 activ	KLK7 act conf	EDANS-DABCYL int	others
CSc1ccc(/C=C/C(=O)N2CCCN(C)CC2)cc1	-3.8	.	16.9*	-2.5	3.3	5.9*
COC(=O)[C@]12C[C@H](CC(=O)N3CCCC3)C(=O)N(Cc3ccco3)C1=C[C@H](C1CCCC1)O[C@@H]2C	.	.	-0.2	.	.	.
CC(C)CCNC(=O)CN(Cc1ccco1)C(=O)c1snc(C(N)=O)c1N	-5.0	i	3.0	-0.7	.	.
O=C(NCCc1ccccn1)c1ccc2c(c1)ncn2C1CCCCC1	.	.	-0.1	.	.	.
COc1ccc(-c2cc(-c3ccccc3)nc3ncnn23)cc1	1.6	.	15.2*	7.3	-51.7	-76.3
CCOc1ccc(C(=O)NCC(=O)NCC(c2cccs2)N2CCOCC2)cc1 (stereo not given)	-1.7	i	-0.1	14.8	.	.
CC(C)C[C@H]1COc2ccc(Cl)cc2S(=O)(=O)N1Cc1cn(Cc2ccc(C(F)(F)F)cc2)nn1	.	.	0.0	.	.	.
COc1ccc(NC(=O)CSc2ncnc3c2nnn3-c2ccc(F)cc2)c(OC)c1	9.1	i	-0.3	7.3	.	.
Cc1ccc(Cn2c(=N)c(C(=O)NCC3CCCO3)cc3c(=O)n4cccc(C)c4nc32)cc1 (stereo not given)	-16.2	.	2.0	-9.0	.	.
Cc1ccc(C(O)c2ncc(-c3ccc(F)cc3)[nH]2)c(C)c1 (stereo not given)	.	i	-0.6	.	.	.
C=C(C)[C@H]1CC=C(C)/C(=N/NC(=O)CNc2ccccc2OC)C1	-6.1	i	-1.0	-3.4	.	.
COc1cc(/C=C2/NC(=O)N(CC(=O)Nc3cccc(C)c3)C2=O)ccc1OCC(N)=O	13.5	.	146.3*	-4.1	50.4*	53.8*
CCCc1cc(=O)oc2cc(OCC(=O)N3CC[C@@]4(O)CCCC[C@H]4C3)ccc12	.	i	1.0	.	.	.
CC(Oc1ccc2cc(-c3ccccc3)c(=O)oc2c1)C(=O)NCC1CCC(C(=O)O)CC1 (stereo not given)	-2.0	i	64.5*	6.7	65.2*	77.4*
O=C(NC1CCSc2ccccc21)c1ccc(F)c(S(=O)(=O)N2CCOCC2)c1 (stereo not given)	6.1	i	-0.2	-3.9	.	.
CCOC(=O)CSc1nc(N)c(C#N)c(-c2ccc(OCC)cc2)c1C#N	5.4	i	12.9*	-1.8	-52.7	-63.7
C=CCn1c(=N)c(C(=O)NCCCOC)cc2c(=O)n3cccc(C)c3nc21	-10.7	i	119.6*	-8.4	56.1*	65.5*
Cc1ccc(/C=C2/SC(=S)N(c3ccc(S(=O)(=O)Nc4nccs4)cc3)C2=O)cc1	-24.1	i	-0.1	-18.3	.	.
CCCn1c(=N)c(C(=O)NCC2CCCO2)cc2c(=O)n3cccc(C)c3nc21 (stereo not given)	-8.7	.	83.4*	-5.3	5.2	2.6
CN(C(=O)c1cccnc1)c1nnc(-c2cccnc2)s1	6.6	i	1.3	6.0	.	.
CN(C(=O)c1cnccn1)c1nnc(-c2cnccn2)s1	-10.3	i	19.7*	-14.2	37.6*	42.3*
CC(=O)N1CCN(C2=Nc3cccc4cccc2c34)CC1	-22.3	i	59.8*	-13.6	21.8*	18.6*	K7 EDANS ctr=i
O=c1oc2ccccc2cc1-c1ccccc1	-1.8	i	0.4	4.8	.	.
CN(C(=O)C1CCCO1)c1nnc(-c2cnccn2)s1 (stereo not given)	-9.8	i	53.6*	-1.6	39.3*	81.2*
COCCCn1c(=N)c(C(=O)NCC2CCCO2)cc2c(=O)n3cccc(C)c3nc21 (stereo not given)	-13.8	.	121.1*	-13.3	61.4*	71.0*
Cc1cc2c3c(ccc(C)c3n1)N=CN2c1ccccc1	-7.9	.	61.7*	-15.8	7.8	4.8*
